The target in assay [1] is T1, Alpha-1D adrenergic receptor (Rattus norvegicus) (UniProt P23944).
T1 sequence (whole entry): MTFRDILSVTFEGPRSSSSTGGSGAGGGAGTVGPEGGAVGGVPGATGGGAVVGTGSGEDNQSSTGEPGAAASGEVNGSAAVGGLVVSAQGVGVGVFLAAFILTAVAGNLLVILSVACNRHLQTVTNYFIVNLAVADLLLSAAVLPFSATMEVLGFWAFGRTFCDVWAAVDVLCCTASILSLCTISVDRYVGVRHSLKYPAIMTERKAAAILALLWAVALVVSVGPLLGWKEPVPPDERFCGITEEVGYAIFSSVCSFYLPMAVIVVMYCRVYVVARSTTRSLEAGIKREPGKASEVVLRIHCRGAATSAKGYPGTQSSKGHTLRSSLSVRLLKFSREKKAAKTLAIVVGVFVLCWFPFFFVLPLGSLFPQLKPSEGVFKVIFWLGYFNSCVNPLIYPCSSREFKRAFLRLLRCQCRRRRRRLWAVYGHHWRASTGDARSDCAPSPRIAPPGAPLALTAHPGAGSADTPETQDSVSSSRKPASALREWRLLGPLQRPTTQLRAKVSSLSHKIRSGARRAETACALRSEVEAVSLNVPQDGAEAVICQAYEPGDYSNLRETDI
The following applies: Thoracic aorta.

Assay [2] concerns the target T2, Alpha-1B adrenergic receptor (Rattus norvegicus) (UniProt P15823).
T2 sequence (whole entry): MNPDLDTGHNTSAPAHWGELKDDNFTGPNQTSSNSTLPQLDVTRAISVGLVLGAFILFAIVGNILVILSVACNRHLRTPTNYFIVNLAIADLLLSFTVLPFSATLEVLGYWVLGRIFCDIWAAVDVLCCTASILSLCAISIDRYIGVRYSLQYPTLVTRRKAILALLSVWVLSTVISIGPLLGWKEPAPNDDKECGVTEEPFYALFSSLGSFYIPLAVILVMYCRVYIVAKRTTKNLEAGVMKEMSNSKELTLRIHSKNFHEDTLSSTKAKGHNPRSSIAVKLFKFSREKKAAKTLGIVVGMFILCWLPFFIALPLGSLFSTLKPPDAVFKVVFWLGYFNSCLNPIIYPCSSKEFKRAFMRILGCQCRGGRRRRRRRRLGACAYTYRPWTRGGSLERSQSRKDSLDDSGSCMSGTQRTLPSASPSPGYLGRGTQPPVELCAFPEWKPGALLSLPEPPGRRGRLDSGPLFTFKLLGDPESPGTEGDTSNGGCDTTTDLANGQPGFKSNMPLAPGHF
The conditions noted are these: Spleen.

The target in assay [3] is T3, Alpha-1A adrenergic receptor (Rattus norvegicus) (UniProt P43140).
T3 sequence (whole entry): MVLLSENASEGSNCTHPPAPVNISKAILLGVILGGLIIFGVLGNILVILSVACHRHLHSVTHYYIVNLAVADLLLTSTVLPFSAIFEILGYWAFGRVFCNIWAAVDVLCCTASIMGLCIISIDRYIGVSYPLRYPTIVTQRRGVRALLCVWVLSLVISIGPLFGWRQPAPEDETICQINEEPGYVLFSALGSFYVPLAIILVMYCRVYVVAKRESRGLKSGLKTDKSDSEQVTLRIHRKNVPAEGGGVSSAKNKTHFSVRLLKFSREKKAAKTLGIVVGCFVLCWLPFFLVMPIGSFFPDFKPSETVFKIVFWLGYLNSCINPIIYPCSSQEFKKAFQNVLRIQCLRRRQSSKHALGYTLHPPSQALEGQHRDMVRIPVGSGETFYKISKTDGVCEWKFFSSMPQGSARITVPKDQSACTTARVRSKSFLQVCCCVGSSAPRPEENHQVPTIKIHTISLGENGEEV

Assay [4] addresses T4, Alpha-1A adrenergic receptor (Rattus norvegicus, UniProt P43140).
T4 sequence (P43140 whole entry): T3 sequence (whole entry)
As to the kind of experiment: Antagonist affinity [non competitive (irreversible)] at alpha-1A-adrenoceptors on isolated prostatic Vas deferens from rat. Type of assay: functional. A digest of the protocol: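 Rat vas deferens prostatic portion, equilibrated 60 min with washes every 15 min, primed twice with 10 µM noradrenaline, then a basal noradrenaline concentration-response curve (solutions with 0.05% Na₂S₂O₅). Antagonist 30 min, then 30 min washing, then a new curve. Maximal-response decrease expressed as % of control; IC50 read graphically from % inhibition vs log molar concentration, given as pIC50 ± SE.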

Assay [5] deals with T5, Alpha-1B adrenergic receptor (Rattus norvegicus, UniProt P15823).
T5 sequence (P15823 whole entry): T2 sequence (whole entry)
As to the kind of experiment: Antagonist affinity [non competitive (irreversible)] at alpha-1B-adrenoceptors on isolated spleen from rat. Type of assay: functional, tissue-based. A digest of the protocol:
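Isolated rat spleen contracted by (-)-phenylephrine, measured isometrically. Cumulative curves run at 30 min intervals, the second taken as control. Antagonist incubated 30 min, washed 30 min, then a new curve. Loss of maximal response expressed as % of control; IC50 estimated from % inhibition vs log molar concentration plots, reported as pIC50 ± SE of n experiments.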

Results on 26 molecules are retold here after ChEMBL document CHEMBL1134835, “Analogues of prazosin that bear a benextramine-related polyamine backbone exhibit different antagonism toward alpha1-adrenoreceptor subtypes” (J Med Chem, 2001).

Molecules are shown by their SMILES.

The pKb is the negative decadic logarithm of the Kb, by convention in mol/L. As to `COc1cc2nc(N(C)CCCCCCN(C)C(=O)c3cccc(CNCCCCCCNCCCCCCNCCCCCCNCc4cccc(C(=O)N(C)CCCCCCN(C)c5nc(N)c6cc(OC)c(OC)cc6n5)c4)c3)nc(N)c2cc1OC`, the pKb in assay [1] stood at 9.3; in assay [2], 7.41; in assay [3] it was 8.48.
For `COc1cc2nc(N3CCN(C(=O)c4ccccc4C(F)(F)F)CC3)nc(N)c2cc1OC`, in that order: 8.31, 6.55 and 6.43.
Regarding `COc1cc2nc(N3CCN(C(=O)c4ccccc4C)CC3)nc(N)c2cc1OC`, the pKb in assay [1] worked out at 7.99; in assay [2] it was 7.33; in assay [3], 6.97.
The corresponding values for `COc1cc2nc(N3CCN(C(=O)c4ccccc4)CC3)nc(N)c2cc1OC` are 8.86, 7.44 and 7.66.
With `COc1cccc(C(=O)N2CCN(c3nc(N)c4cc(OC)c(OC)cc4n3)CC2)c1`, the negative-log Kb (pKb) was 7.46 in assay [1], 7.84 in assay [2] and 7.87 in assay [3].
One may read the IC50 as the concentration needed to halve the response being measured. Regarding `COc1cc2nc(N3CCN(C(=O)c4cccc(CNCCCCCCNCCSSCCNCCCCCCNCc5cccc(C(=O)N6CCN(c7nc(N)c8cc(OC)c(OC)cc8n7)CC6)c5)c4)CC3)nc(N)c2cc1OC`, the IC50 is 3.89 µM in assay [4] and 55 µM in assay [5].
Turning to `COc1cc2nc(N3CCN(C(=O)c4ccc(C)cc4)CC3)nc(N)c2cc1OC`, the pKb was 8.91 in assay [1], 7.67 in assay [2] and 7.96 in assay [3].
As to `COc1cc2nc(N3CCN(C(=O)c4cccc(C=O)c4)CC3)nc(N)c2cc1OC`, the pKb came to 8.07 in assay [1], 6.92 in assay [2] and 7.79 in assay [3].
In the case of `COc1cc2nc(N(C)CCCCCCN(C)C(=O)c3cccc(CNCCCCCCNCCSSCCNCCCCCCNCc4cccc(C(=O)N(C)CCCCCCN(C)c5nc(N)c6cc(OC)c(OC)cc6n5)c4)c3)nc(N)c2cc1OC`, the IC50 in assay [4] is 0.0457 µM; in assay [5], 1.74 µM.
`COc1cc2nc(N3CCN(C(=O)c4cccc(C(F)(F)F)c4)CC3)nc(N)c2cc1OC`: the pKb was 8.38 in assay [1], 7.16 in assay [2] and 7.49 in assay [3].
With `COc1ccc(C(=O)N2CCN(c3nc(N)c4cc(OC)c(OC)cc4n3)CC2)cc1`, the figures for the negative logarithm of the Kb (pKb) in assay [1], in assay [2] and in assay [3] were 8.98, 7.74 and 8.46, respectively.
On to `COc1cc2nc(N3CCN(C(=O)c4ccc(CNCCCCCCNCCSSCCNCCCCCCNCc5ccc(C(=O)N6CCN(c7nc(N)c8cc(OC)c(OC)cc8n7)CC6)cc5)cc4)CC3)nc(N)c2cc1OC`, for which the results for the IC50 in assay [4] and in assay [5] were 2 µM and 41.7 µM, respectively.
As to `COc1cc2nc(N3CCN(C(=O)c4ccccc4OC)CC3)nc(N)c2cc1OC`, the pKb came out at 7.76 in assay [1], 6.77 in assay [2] and 7.34 in assay [3].
As to `COc1cc2nc(N3CCN(C(=O)c4ccc(C(F)(F)F)cc4)CC3)nc(N)c2cc1OC`, the figures for the pKb in assay [1], in assay [2] and in assay [3] were 8.31, 7.45 and 7.43, respectively.
Consider `COc1cc2nc(N3CCN(C(=O)c4ccccc4CNCCCCCCNCCSSCCNCCCCCCNCc4ccccc4C(=O)N4CCN(c5nc(N)c6cc(OC)c(OC)cc6n5)CC4)CC3)nc(N)c2cc1OC`, for which the IC50 in assay [4] was 5.01 µM; in assay [5], 5.13 µM.
For the molecule `COc1cc2nc(N(C)CCCCCCN(C)C(=O)c3ccccc3CNCCCCCCNCCCCCCNCCCCCCNCc3ccccc3C(=O)N(C)CCCCCCN(C)c3nc(N)c4cc(OC)c(OC)cc4n3)nc(N)c2cc1OC`, the results for the pKb in assay [1], in assay [2] and in assay [3] were 8.47, 7.22 and 8.17, respectively.
Consider `COc1cc2nc(N3CCN(C(=O)c4ccccc4C=O)CC3)nc(N)c2cc1OC`, for which the pKb in assay [1] is 7.56; in assay [2], 6.5; in assay [3] it was 6.94.
Regarding `COc1cc2nc(N3CCN(C(=O)c4ccco4)CC3)nc(N)c2cc1OC`, the figures for the pKb in assay [1] and in assay [3] were 9.71 and 8.99, respectively.
Turning to `COc1cc2nc(N3CCN(C(=O)c4ccc(CNCCCCCCNCCCCCCNCCCCCCNCc5ccc(C(=O)N6CCN(c7nc(N)c8cc(OC)c(OC)cc8n7)CC6)cc5)cc4)CC3)nc(N)c2cc1OC`, the results for the pKb in assay [1], in assay [2] and in assay [3] were 7.47, 7.16 and 6.97, respectively.
With `COc1cc2nc(N(C)CCCCCCN(C)C(=O)c3ccccc3CNCCCCCCNCCSSCCNCCCCCCNCc3ccccc3C(=O)N(C)CCCCCCN(C)c3nc(N)c4cc(OC)c(OC)cc4n3)nc(N)c2cc1OC`, the IC50 in assay [4] and in assay [5] was 1.86 µM each time.
For the molecule `COc1cc2nc(N3CCN(C(=O)c4cccc(C)c4)CC3)nc(N)c2cc1OC`, the pKb in assay [1] turned out to be 9.12; in assay [2] it was 8.12; in assay [3] it was 8.49.
For the molecule `COc1cc2nc(N3CCN(C(=O)c4ccccc4CNCCCCCCNCCCCCCNCCCCCCNCc4ccccc4C(=O)N4CCN(c5nc(N)c6cc(OC)c(OC)cc6n5)CC4)CC3)nc(N)c2cc1OC`, the results for the pKb in assay [1], in assay [2] and in assay [3] were 7.94, 6.8 and 7.74, respectively.
For `COc1cc2nc(N3CCN(C(=O)c4ccc(C=O)cc4)CC3)nc(N)c2cc1OC`, in that order: 8.38, 6.95 and 7.59.
With `COc1cc2nc(N3CCN(C(=O)c4cccc(CNCCCCCCNCCCCCCNCCCCCCNCc5cccc(C(=O)N6CCN(c7nc(N)c8cc(OC)c(OC)cc8n7)CC6)c5)c4)CC3)nc(N)c2cc1OC`, the values for the pKb in assay [1], in assay [2] and in assay [3] were 7.43, 6.5 and 7.29, respectively.
For `COc1cc2nc(N(C)CCCCCCN(C)C(=O)c3ccc(CNCCCCCCNCCCCCCNCCCCCCNCc4ccc(C(=O)N(C)CCCCCCN(C)c5nc(N)c6cc(OC)c(OC)cc6n5)cc4)cc3)nc(N)c2cc1OC`, in that order: 7.9, 7.56 and 8.53.
For `COc1cc2nc(N(C)CCCCCCN(C)C(=O)c3ccc(CNCCCCCCNCCSSCCNCCCCCCNCc4ccc(C(=O)N(C)CCCCCCN(C)c5nc(N)c6cc(OC)c(OC)cc6n5)cc4)cc3)nc(N)c2cc1OC`, the IC50 in assay [4] is 4.68 µM; in assay [5] it was 2.14 µM.
